# Source: ChEMBL document CHEMBL4130608, “Isolation, Derivative Synthesis, and Structure-Activity Relationships of Antiparasitic Bromopyrrole Alkaloids from the Marine Sponge Tedania brasiliensis” (J Nat Prod, 2018)
# Activity calls are given as the source filed them. The calls are words filed in the database; no cut-off is given here.
# Experiments:
# [1] = test system: Leishmania amazonensis; experiment: Antileishmanial activity against Leishmania amazonensis amastigotes infected in BALB/c mouse BMDM assessed as reduction in intracellular amastigotes at 50 uM after 24 hrs by microscopic analysis relative to control; assay type: functional; parameters: scale not given: the % may be the effect or the level left
# Outline: (§1)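 BALB/c bone marrow macrophages infected with stationary-phase L. amazonensis promastigotes (MOI 10) for 1 h, then washed and held 24 h at 33 °C, 5% CO2. Treated with 6.125, 25, 50 or 100 μM for 24 h at 33 °C. Cells MeOH-fixed and stained. Amastigotes counted in 300 cells per coverslip on triplicate coverslips. Expressed as % reduction versus untreated infected cells. Two independent experiments.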
# [2] = test system: BMDM; experiment: Cytotoxicity against BALB/c mouse BMDM after 24 hrs by MTT assay; assay type: cell-based
# Outline: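 Differentiated BALB/c female mouse bone marrow macrophages incubated at 37 °C with increasing concentrations for 24 h. Viability read by MTT and CC50 calculated.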
# [3] = test system: Trypanosoma cruzi; experiment: Antitrypanosomal activity against Trypanosoma cruzi Y epimastigotes after 24 hrs by MTT assay; assay type: functional, organism-based
# Outline: (§2)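 Promastigotes (L. amazonensis, L. infantum; 26 °C, M199 with 20% heat-inactivated FBS, hemin, adenine, L-glutamine, plus 5% human urine for L. infantum) or T. cruzi Y epimastigotes (LIT with hemin, 10% FCS, 28 °C). Exposed to a series of concentrations for 24 h. Viability read by MTT. EC50 from sigmoidal fit of concentration–response. Triplicates, repeated two or three times.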
# [4] = test system: Leishmania amazonensis; experiment: Antileishmanial activity against Leishmania amazonensis amastigotes infected in BALB/c mouse BMDM assessed as reduction in intracellular amastigotes after 24 hrs by microscopic analysis; assay type: functional, organism-based; outline: as §1
# [5] = test system: Leishmania amazonensis; experiment: Antileishmanial activity against Leishmania amazonensis MHOM/BR/1973/M2269 promastigotes after 24 hrs by MTT assay; assay type: functional, organism-based; conditions: MHOM/BR/1973/M2269, 24 h; outline: as §2
# [6] = test system: Plasmodium falciparum; experiment: Antiplasmodial activity against drug-sensitive blood stage Plasmodium falciparum 3D7 by SYBR green 1 staining based fluorescence assay; assay type: functional, organism-based
# Outline: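 Sorbitol-synchronized ring-stage 3D7 exposed to a range of concentrations (samples in 0.05% DMSO), in triplicate. Then lysed with Tris/EDTA/saponin/Triton buffer containing SYBR Green I (1:20000) for 30 min. IC50 from curve fitting against untreated growth.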
# [7] = test system: Leishmania amazonensis; experiment: Antileishmanial activity against Leishmania amazonensis amastigotes infected in BALB/c mouse BMDM assessed as reduction in intracellular amastigotes at 100 uM after 24 hrs by microscopic analysis relative to control; assay type: functional; parameters: scale not given: the % may be the effect or the level left; outline: as §1
# [8] = test system: Leishmania infantum; experiment: Antileishmanial activity against Leishmania infantum MHOM/BR/1972/LD promastigotes after 24 hrs by MTT assay; assay type: functional, organism-based; outline: as §2
# [9] = test system: Leishmania amazonensis; experiment: Antileishmanial activity against Leishmania amazonensis amastigotes infected in BALB/c mouse BMDM assessed as reduction in intracellular amastigotes at 25 uM after 24 hrs by microscopic analysis relative to control; assay type: functional; parameters: scale not given: the % may be the effect or the level left; outline: as §1
# [10] = test system: Leishmania amazonensis; experiment: Antileishmanial activity against Leishmania amazonensis amastigotes infected in BALB/c mouse BMDM assessed as reduction in intracellular amastigotes at 6.125 uM after 24 hrs by microscopic analysis relative to control; assay type: functional; parameters: scale not given: the % may be the effect or the level left; outline: as §1
# [11] = test system: Plasmodium falciparum; experiment: Antiplasmodial activity against chloroquine/pyrimethamine-resistant Plasmodium falciparum K1 assessed as reduction in [3H]hypoxanthine incorporation pretreated for 48 hrs followed by [3H]hypoxanthine addition measured after 24 hrs by liquid scintillation counting method; assay type: functional, organism-based
# [12] = test system: Plasmodium falciparum; experiment: Synergistic antiplasmodial activity against chloroquine/cycloguanil/pyrimethamine-resistant blood stage Plasmodium falciparum K1 in presence of artesunate; assay type: functional
# Outline: (§3)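 Each drug's stock was made in complete medium so that the final concentration approximates its IC50 after 3–4 twofold dilutions. Stocks were mixed v/v at ratios ranging from 0:5 to 5:0 and serially diluted two-fold to seven concentrations. FIC50 was computed for each drug and summed as ΣFIC50.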
# [13] = test system: HepG2; experiment: Cytotoxicity against human HepG2 cells assessed as morphological changes at 10 uM by microscopic method; assay type: cell-based; conditions: hepg2, 10 µM
# Outline: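 HepG2 cells treated at 10 μM for 24 h. Microscopic morphology compared with untreated cells.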
# [14] = Selectivity index, ratio of MDL50 for human HepG2 cells to IC50 for drug-sensitive blood stage Plasmodium falciparum 3D7; assay type: toxicity; conditions: HepG2 cells versus blood stage Plasmodium falciparum 3D7, read-out: Selectivity Index
# [15] = test system: Plasmodium falciparum; experiment: Antiplasmodial activity against drug-sensitive blood stage Plasmodium falciparum 3D7 ring forms assessed as morphological changes at 10 times IC50 after 8 to 16 hrs by microscopic analysis; assay type: functional, organism-based
# Outline: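 Morphology examined by microscopy at 0, 8, 16 and 32 h post-synchronization. Three independent experiments.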
# [16] = test system: Plasmodium falciparum; experiment: Synergistic antiplasmodial activity against drug-sensitive blood stage Plasmodium falciparum 3D7 in presence of artesunate; assay type: functional; outline: as §3
# [17] = test system: Plasmodium falciparum; experiment: Antiplasmodial activity against chloroquine/cycloguanil/pyrimethamine-resistant blood stage Plasmodium falciparum K1 assessed as morphological changes at 10 times IC50 after 8 to 16 hrs by microscopic analysis; assay type: functional, organism-based
# Outline: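 Highly synchronized blood-stage parasites were kept under continuous treatment, with a DMSO-treated control. Morphology was examined by microscopy at 0, 8, 16 and 32 h post-synchronization. Images are representative of three independent experiments.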
# [18] = test system: Plasmodium falciparum; experiment: Antiplasmodial activity against chloroquine/cycloguanil/pyrimethamine-resistant blood stage Plasmodium falciparum K1 by SYBR green 1 staining based fluorescence assay; assay type: functional, organism-based
# Outline: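 Freshly sorbitol-synchronized ring stages were exposed in triplicate to a concentration series, solubilized in 0.05% DMSO (v/v), alongside sample-free cultures. Cells were lysed for 30 min in 20 mM Tris pH 7.5, 5 mM EDTA, 0.008% saponin and 0.08% Triton X-100 with SYBR green I (1:20000). IC50 was obtained by curve fitting against untreated growth.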
# [19] = Cytotoxicity against human HepG2 cells after 24 hrs by MTT assay; assay type: cell-based; conditions: read-out: MDL50
# Outline: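 HepG2 cells grown in RPMI-1640 with 10% FBS, seeded at 5 × 10^3 cells/well and allowed to adhere for 18 h. Exposed to 1,000–1 μg/mL for 24 h at 37 °C, 5% CO2. MTT (5 mg/mL stock) added for 3 h, formazan dissolved in DMSO, absorbance read at 570 and 630 nm. Viability expressed as % of untreated control after background subtraction.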
# [20] = test system: Trypanosoma brucei rhodesiense; experiment: Antitrypanosomal activity against Trypanosoma brucei rhodesiense STIB 900 bloodstream forms after 72 hrs by alamar blue staining based fluorescence assay; assay type: functional, organism-based; conditions: STIB 900, 72 h
# [21] = test system: Leishmania donovani; experiment: Antileishmanial activity against Leishmania donovani MHOM/ET/67/L82 amastigote forms after 72 hrs by alamar blue staining based fluorescence assay; assay type: functional, organism-based; conditions: MHOM/ET/67/L82, 72 h
Structure (SMILES),EC50 [3] [µM],IC50 [6] [µM],EC50 [5] [µM],EC50 [8] [µM],also measured
O=C(NCCCCNCCCNC(=O)c1ccc(Br)s1)c1ccc(Br)s1,> 100,> 10,76,20,Activity [1]: 58.8%; CC50 [2]: > 100 µM; Activity [4]: Dose-dependent effect; Activity [7]: 79.5%; Activity [9]: 41.5%; Activity [10]: 46.4%
NC1NC(=O)/C(=C2/CCNC(=O)c3[nH]cc(Br)c32)N1 (stereo not given) [SPONGIACIDIN B],,,,,IC50 [11]: 1.09 µg/mL
Cc1ccc(C(=O)NCCCCNCCCNC(=O)c2ccc(C)s2)s1,> 100,> 10,> 100,> 100,
O=C(NCCCCNCCCNC(=O)c1cc(Br)c(Br)[nH]1)c1cc(Br)c(Br)[nH]1,> 100,1,> 100,> 100,fractional inhibitory concentration index (FICI) [12]: 1; Activity [13]: Non-Toxic; selectivity ratio [14]: 15; Activity [15]: Active; fractional inhibitory concentration index (FICI) [16]: 1; Activity [17]: Active; IC50 [18]: 1.1 µM; CC50 at 24 h [19]: 16 µM
NC1=N/C(=C\CCNC(=O)c2cc(Br)c[nH]2)C(=O)N1,,,,,IC50 [11]: 1.34 µg/mL
NC[C@H]1[C@@H]2CN3C(=O)c4cc(Br)c(Br)n4[C@H]4NC(N)=N[C@]43[C@H]2[C@@]2(N=C(N)N[C@@H]2O)[C@@H]1Cl,,,,,IC50 [20]: 0.46 µg/mL; IC50 [11]: 1.48 µg/mL; IC50 [21]: 1.48 µg/mL
O=C(NCCCCNCCCNC(=O)c1cc2ccccc2[nH]1)c1cc2ccccc2[nH]1,> 100,> 10,> 100,> 100,
O=C(NCCCCNCCCNC(=O)c1cc(Br)c[nH]1)c1cc(Br)c[nH]1,> 100,7,> 100,> 100,selectivity ratio [14]: ≥ 54; CC50 at 24 h [19]: ≥ 400 µM
Cc1cccc(C(=O)NCCCCNCCCNC(=O)c2cccc(C)n2)n1,> 100,> 10,> 100,> 100,
O=C(O)CC1CNC(=O)c2cc(Br)c(Br)n21 (stereo not given),,,,,IC50 [20]: 1.53 µg/mL; IC50 [21]: 3.85 µg/mL
O=C(NCCCCNCCCNC(=O)c1cc(Br)c(Br)o1)c1cc(Br)c(Br)o1,> 100,3,18,23,Activity [1]: 60%; selectivity ratio [14]: ≥ 125; CC50 [2]: 82 µM; Activity [4]: Dose-dependent effect; Activity [7]: 77.4%; CC50 at 24 h [19]: ≥ 400 µM; Activity [9]: 35%; Activity [10]: 55.6%
O=C(NCCCCNCCCNC(=O)c1cccc(Cl)n1)c1cccc(Cl)n1,> 100,> 10,> 100,> 100,
O=C(NCCCCCNC(=O)c1cc(Br)c(Br)[nH]1)c1cc(Br)c(Br)[nH]1,7,> 10,19,24,CC50 [2]: 52 µM
O=C(NCCCCCCNCCCCCCNC(=O)c1cc(Br)c(Br)[nH]1)c1cc(Br)c(Br)[nH]1,> 100,2,> 100,> 100,selectivity ratio [14]: 101; CC50 at 24 h [19]: 263 µM
CC1(C)N=C(N)N=C(N)N1c1ccc(Cl)cc1 [CYCLOGUANIL],,0.01,,,IC50 [18]: 0.54 µM
O=C(NCCCCNCCCNC(=O)c1ccc(F)[nH]1)c1ccc(F)[nH]1,> 100,> 10,> 100,> 100,
O=C(NCCCCCCCCNC(=O)c1cc(Br)c(Br)[nH]1)c1cc(Br)c(Br)[nH]1,> 100,> 10,> 100,> 100,
O=C(NCCCNCCCCNCCCNC(=O)c1cc(Br)c(Br)[nH]1)c1cc(Br)c(Br)[nH]1,> 100,2,44,18 to 19,Activity [1]: 51%; selectivity ratio [14]: 52; CC50 [2]: > 100 µM; Activity [4]: Dose-dependent effect; Activity [7]: 81.2%; CC50 at 24 h [19]: 99 µM; Activity [9]: 45.4%; Activity [10]: 27.3%
O=C(NCCCCCNC(=O)c1ccc[nH]1)c1ccc[nH]1,> 50,> 10,> 100,> 100,

# Now from value to molecule, other results behind:
EC50 [3] [µM],IC50 [6] [µM],Structure (SMILES),EC50 [5] [µM],EC50 [8] [µM],also measured
> 100,> 10,O=C(NCCCCNCCCNC(=O)c1cc(Cl)c(Cl)[nH]1)c1cc(Cl)c(Cl)[nH]1,> 100,> 100,
24,> 10,O=C(NCCSCCNC(=O)c1cc(Br)c(Br)[nH]1)c1cc(Br)c(Br)[nH]1,43,24,CC50 [2]: 66 µM
> 50,> 10,[N-]=[N+]=NCC(=O)N(CCCCNC(=O)c1cc(Br)c(Br)[nH]1)CCCNC(=O)c1cc(Br)c(Br)[nH]1,> 100,> 100,
> 100,> 10,Cc1ccc(C(=O)NCCCCNCCCNC(=O)c2ccc(C)o2)o1,> 100,> 100,
> 100,> 10,O=C(NCCCCNCCCNC(=O)c1nc2ccccc2[nH]1)c1nc2ccccc2[nH]1,> 100,> 100,
> 100,4,CN(CCCCNC(=O)c1cc(Br)c(Br)[nH]1)CCCNC(=O)c1cc(Br)c(Br)[nH]1,> 100,> 100,selectivity ratio [14]: 35; CC50 at 24 h [19]: 160 µM
> 100,> 10,O=C(NCCCCNCCCNC(=O)c1ccc[nH]1)c1ccc[nH]1,> 100,> 100,
> 100,> 10,CC(=O)N(CCCCNC(=O)c1cc(Br)c(Br)[nH]1)CCCNC(=O)c1cc(Br)c(Br)[nH]1,> 100,> 100,
